Laboratory results taken from ChEMBL document CHEMBL1144182, “Antimicrobial and cytotoxic arylazoenamines. Part III: antiviral activity of selected classes of arylazoenamines” (Bioorg Med Chem, 2008).
Calls of active or inactive are those of the source. The rule behind the calls is not given here.

Tested on: not listed separately
Assay: Cytotoxicity against mock-infected human MT4 cells assessed as reduction in cell viability after 96 hrs by MTT assay
Assay type: cell-based
Conditions: not given
How it was run: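 Exponentially growing MT-4 cells seeded at 1 × 10^5 cells/mL in RPMI-1640 with 10% FCS, penicillin and streptomycin, with or without serial compound dilutions. Incubated at 37 °C, 5% CO2; viability read by MTT after 96 h. CC50 is the concentration reducing mock-infected cell viability by 50%.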

SMILES | CC50 at 96 h
CN1CCC/C1=C\N=N\c1ccc(Cl)c(Cl)c1 | 39 µM
FC(F)(F)c1cc(/N=N\C2=C3CCCN3CCC2)ccc1Cl | 30 µM
CN1CCC/C1=C\N=N\c1ccc(F)c(C(F)(F)F)c1 | 11 µM
CN1CCC/C1=C\N=N\c1cccc(C(F)(F)F)c1 | 49 µM
Clc1ccc(N2CCN(/C=C/N=N/c3ccccc3)CC2)cc1 | 21 µM
Clc1ccc(/N=N\C2=C3CCCN3CCC2)cc1Cl | 26 µM
CN1C=C(/N=N/c2cccc(C(F)(F)F)c2)CCC1 | > 100 µM

Tested on: not listed separately
Assay: Cytotoxicity against mock-infected MDBK cells assessed as reduction in cell viability after 96 hrs by MTT assay
Assay type: cell-based, Bos taurus
Conditions: cattle
How it was run: (§1)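 Cytotoxicity run in parallel with the antiviral assays. MDBK seeded at 6 × 10^5 and BHK at 1 × 10^6 cells/mL in maintenance medium with or without serial compound dilutions. Incubated 48–96 h at 37 °C, 5% CO2, then viability read by MTT. CC50 is the concentration reducing mock-infected cell viability by 50%.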

SMILES | CC50 at 96 h
CN1CCC/C1=C\N=N\c1ccc(Cl)c(Cl)c1 | 90 µM
FC(F)(F)c1cc(/N=N\C2=C3CCCN3CCC2)ccc1Cl | 21 µM
CN1CCC/C1=C\N=N\c1ccc(F)c(C(F)(F)F)c1 | > 100 µM
CN1CCC/C1=C\N=N\c1cccc(C(F)(F)F)c1 | 90 µM
Clc1ccc(N2CCN(/C=C/N=N/c3ccccc3)CC2)cc1 | 7.5 µM
Clc1ccc(/N=N\C2=C3CCCN3CCC2)cc1Cl | 67 µM
CN1C=C(/N=N/c2cccc(C(F)(F)F)c2)CCC1 | > 100 µM

Tested on: Bovine viral diarrhea virus 1
Assay: Antiviral activity against BVDV infected in MDBK cells assessed as protection against virus-induced cytopathogenicity after 4 days by MTT assay
Assay type: functional, organism-based
Conditions: Bovine viral diarrhea virus isolates and strains, 96 h
How it was run: (§2)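 MDBK (BVDV) or BHK-21 (YFV) cells were seeded at 3 × 10^4 or 5 × 10^4 cells/well respectively and grown overnight to confluent monolayers at 37 °C in 5% CO2. Monolayers were infected at m.o.i. 0.01 in serum-free medium. After 1 h, MEM Earle's with 1% FCS was added, with or without serial compound dilutions. After 3–4 days at 37 °C, viability was read by MTT. EC50 was taken as 50% protection from virus-induced cytopathogenicity.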

SMILES | EC50
CN1CCC/C1=C\N=N\c1ccc(Cl)c(Cl)c1 | 16 µM
FC(F)(F)c1cc(/N=N\C2=C3CCCN3CCC2)ccc1Cl | > 21 µM
CN1CCC/C1=C\N=N\c1ccc(F)c(C(F)(F)F)c1 | 100 µM
CN1CCC/C1=C\N=N\c1cccc(C(F)(F)F)c1 | 21 µM
Clc1ccc(N2CCN(/C=C/N=N/c3ccccc3)CC2)cc1 | > 7.5 µM
Clc1ccc(/N=N\C2=C3CCCN3CCC2)cc1Cl | > 67 µM
CN1C=C(/N=N/c2cccc(C(F)(F)F)c2)CCC1 | 90 µM

Tested on: not listed separately
Assay: Cytotoxicity against mock-infected BHK cells assessed as reduction in cell viability after 96 hrs by MTT assay
Assay type: cell-based, Mesocricetus auratus
Conditions: hamster
How it was run: as §1

SMILES | CC50 at 96 h
CN1CCC/C1=C\N=N\c1ccc(Cl)c(Cl)c1 | 23 µM
FC(F)(F)c1cc(/N=N\C2=C3CCCN3CCC2)ccc1Cl | 51 µM
CN1CCC/C1=C\N=N\c1ccc(F)c(C(F)(F)F)c1 | 41 µM
CN1CCC/C1=C\N=N\c1cccc(C(F)(F)F)c1 | 50 µM
Clc1ccc(N2CCN(/C=C/N=N/c3ccccc3)CC2)cc1 | 29 µM
Clc1ccc(/N=N\C2=C3CCCN3CCC2)cc1Cl | 61 µM
CN1C=C(/N=N/c2cccc(C(F)(F)F)c2)CCC1 | > 100 µM

Tested on: Yellow fever virus
Assay: Antiviral activity against YFV infected in BHK21 cells assessed as protection against virus-induced cytopathogenicity after 4 days by MTT assay
Assay type: functional, organism-based
Conditions: BHK-21, 96 h
How it was run: as §2

SMILES | EC50
CN1CCC/C1=C\N=N\c1ccc(Cl)c(Cl)c1 | > 23 µM
FC(F)(F)c1cc(/N=N\C2=C3CCCN3CCC2)ccc1Cl | > 51 µM
CN1CCC/C1=C\N=N\c1ccc(F)c(C(F)(F)F)c1 | > 41 µM
CN1CCC/C1=C\N=N\c1cccc(C(F)(F)F)c1 | > 50 µM
Clc1ccc(N2CCN(/C=C/N=N/c3ccccc3)CC2)cc1 | 7.5 µM
Clc1ccc(/N=N\C2=C3CCCN3CCC2)cc1Cl | > 61 µM
CN1C=C(/N=N/c2cccc(C(F)(F)F)c2)CCC1 | > 100 µM

Tested on: not listed separately
Assay: Cytotoxicity against mock-infected african green monkey Vero76 cells assessed as reduction in cell viability after 96 hrs by MTT assay
Assay type: cell-based, Vero
Conditions: chlorocebus sabaeus

SMILES | CC50 at 96 h
CN1CCC/C1=C\N=N\c1ccc(Cl)c(Cl)c1 | 100 µM
FC(F)(F)c1cc(/N=N\C2=C3CCCN3CCC2)ccc1Cl | 100 µM
CN1CCC/C1=C\N=N\c1ccc(F)c(C(F)(F)F)c1 | > 100 µM
CN1CCC/C1=C\N=N\c1cccc(C(F)(F)F)c1 | > 100 µM
Clc1ccc(N2CCN(/C=C/N=N/c3ccccc3)CC2)cc1 | 45 µM
Clc1ccc(/N=N\C2=C3CCCN3CCC2)cc1Cl | > 100 µM
CN1C=C(/N=N/c2cccc(C(F)(F)F)c2)CCC1 | > 100 µM

Tested on: Coxsackievirus B2
Assay: Antiviral activity against CVB2 infected in Vero76 cells assessed as reduction in virus plaque formation after 4 days by MTT assay
Assay type: functional, organism-based
Conditions: Enterovirus B, Vero 76, 96 h

SMILES | EC50
CN1CCC/C1=C\N=N\c1ccc(Cl)c(Cl)c1 | > 100 µM
FC(F)(F)c1cc(/N=N\C2=C3CCCN3CCC2)ccc1Cl | 9 µM
CN1CCC/C1=C\N=N\c1ccc(F)c(C(F)(F)F)c1 | 71 µM
CN1CCC/C1=C\N=N\c1cccc(C(F)(F)F)c1 | > 100 µM
Clc1ccc(N2CCN(/C=C/N=N/c3ccccc3)CC2)cc1 | 7 µM
Clc1ccc(/N=N\C2=C3CCCN3CCC2)cc1Cl | 30 µM
CN1C=C(/N=N/c2cccc(C(F)(F)F)c2)CCC1 | > 100 µM

Tested on: Respiratory syncytial virus
Assay: Antiviral activity against RSV infected in Vero76 cells assessed as reduction in virus plaque formation after 4 days by MTT assay
Assay type: functional, organism-based
Conditions: human respiratory syncytial virus, Vero 76, 96 h

SMILES | EC50
CN1CCC/C1=C\N=N\c1ccc(Cl)c(Cl)c1 | > 100 µM
FC(F)(F)c1cc(/N=N\C2=C3CCCN3CCC2)ccc1Cl | > 100 µM
CN1CCC/C1=C\N=N\c1ccc(F)c(C(F)(F)F)c1 | > 100 µM
CN1CCC/C1=C\N=N\c1cccc(C(F)(F)F)c1 | > 100 µM
Clc1ccc(N2CCN(/C=C/N=N/c3ccccc3)CC2)cc1 | 7 µM
Clc1ccc(/N=N\C2=C3CCCN3CCC2)cc1Cl | > 100 µM
CN1C=C(/N=N/c2cccc(C(F)(F)F)c2)CCC1 | > 100 µM

Tested on: Poliovirus 1
Assay: Antiviral activity against Sb1 virus infected in Vero76 cells assessed as reduction in virus plaque formation after 4 days by MTT assay
Assay type: functional, organism-based
Conditions: Enterovirus C, Sabin, Vero 76, 96 h

SMILES | EC50
CN1CCC/C1=C\N=N\c1ccc(Cl)c(Cl)c1 | 53 µM
FC(F)(F)c1cc(/N=N\C2=C3CCCN3CCC2)ccc1Cl | 12 µM
CN1CCC/C1=C\N=N\c1ccc(F)c(C(F)(F)F)c1 | > 100 µM
CN1CCC/C1=C\N=N\c1cccc(C(F)(F)F)c1 | > 100 µM
Clc1ccc(N2CCN(/C=C/N=N/c3ccccc3)CC2)cc1 | > 45 µM
Clc1ccc(/N=N\C2=C3CCCN3CCC2)cc1Cl | 45 µM
CN1C=C(/N=N/c2cccc(C(F)(F)F)c2)CCC1 | > 100 µM

Tested on: Human alphaherpesvirus 1
Assay: Antiviral activity against HSV1 infected in Vero76 cells assessed as reduction in virus plaque formation after 4 days by MTT assay
Assay type: functional, organism-based
Conditions: Human alphaherpesvirus 1, Vero 76, 96 h

SMILES | EC50
CN1CCC/C1=C\N=N\c1ccc(Cl)c(Cl)c1 | 40 µM
FC(F)(F)c1cc(/N=N\C2=C3CCCN3CCC2)ccc1Cl | 33 µM
CN1CCC/C1=C\N=N\c1ccc(F)c(C(F)(F)F)c1 | 60 µM

Tested on: Human immunodeficiency virus 1
Assay: Antiviral activity against HIV1 infected in MT4 cells assessed as virus-induced cytopathogenicity after 4 days
Assay type: functional, organism-based
Conditions: not given

SMILES | Activity
CN1CCC/C1=C\N=N\c1ccc(Cl)c(Cl)c1 | inactive
FC(F)(F)c1cc(/N=N\C2=C3CCCN3CCC2)ccc1Cl | inactive
CN1CCC/C1=C\N=N\c1ccc(F)c(C(F)(F)F)c1 | inactive
CN1CCC/C1=C\N=N\c1cccc(C(F)(F)F)c1 | inactive
Clc1ccc(N2CCN(/C=C/N=N/c3ccccc3)CC2)cc1 | inactive
Clc1ccc(/N=N\C2=C3CCCN3CCC2)cc1Cl | inactive
CN1C=C(/N=N/c2cccc(C(F)(F)F)c2)CCC1 | inactive

Tested on: Vaccinia virus
Assay: Antiviral activity against VV infected in Vero76 cells assessed as reduction in virus plaque formation after 4 days by MTT assay
Assay type: functional, organism-based
Conditions: Orthopoxvirus vaccinia; Vero 76

SMILES | Activity
CN1CCC/C1=C\N=N\c1ccc(Cl)c(Cl)c1 | inactive
FC(F)(F)c1cc(/N=N\C2=C3CCCN3CCC2)ccc1Cl | inactive
CN1CCC/C1=C\N=N\c1ccc(F)c(C(F)(F)F)c1 | inactive
CN1CCC/C1=C\N=N\c1cccc(C(F)(F)F)c1 | inactive
Clc1ccc(N2CCN(/C=C/N=N/c3ccccc3)CC2)cc1 | inactive
Clc1ccc(/N=N\C2=C3CCCN3CCC2)cc1Cl | inactive
CN1C=C(/N=N/c2cccc(C(F)(F)F)c2)CCC1 | inactive

Tested on: Vesicular stomatitis virus
Assay: Antiviral activity against VSV infected in Vero76 cells assessed as reduction in virus plaque formation after 4 days by MTT assay
Assay type: functional, organism-based
Conditions: Vero 76

SMILES | Activity
CN1CCC/C1=C\N=N\c1ccc(Cl)c(Cl)c1 | inactive
FC(F)(F)c1cc(/N=N\C2=C3CCCN3CCC2)ccc1Cl | inactive
CN1CCC/C1=C\N=N\c1ccc(F)c(C(F)(F)F)c1 | inactive
CN1CCC/C1=C\N=N\c1cccc(C(F)(F)F)c1 | inactive
Clc1ccc(N2CCN(/C=C/N=N/c3ccccc3)CC2)cc1 | inactive
Clc1ccc(/N=N\C2=C3CCCN3CCC2)cc1Cl | inactive
CN1C=C(/N=N/c2cccc(C(F)(F)F)c2)CCC1 | inactive
